Bioassay records: PubChem, several laboratories
NR3A LBD binder = NR3A (human) ligand-binding domain modulation; AID 1259313; NR3A LBD differential scanning fluorimetry, Tm shift; 0% = protein alone, 100% = glycine-bound protein; actives 2.5% (n = 340,000); Tm shift relative to glycine control, % at 25 µM;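 active = melting temperature shift of at least 10% of the positive control shift, at one fixed dose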
aDG glyco up = increases alpha dystroglycan glycosylation; Pro5-aDG cells, alpha-DG glycosylation AlphaScreen (IIH6); 0% Pro5, 100% B10-LARGE cell signal; activation, % at 10 µM; actives 0.22% (n = 360,000); AID 624168;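 active = activation of at least 8% versus controls, or a plate z-score of at least 8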;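 also: Pro5 are CHO cells carrying HIG-tagged alpha-DG that lacks glycosylation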
CHOP inhibitor = inhibitors of CHOP induction in ER stress response; CHO-K1 CHOP-promoter luciferase, tunicamycin-induced, 15-18 h; inhibition, % at 10 µM; actives 3.8% (n = 220,000);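 active = compounds that reduced the stress-induced luciferase reporter signal by more than about 70% of percent inhibition, limit read from the data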;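 also: 0% = tunicamycin plus vehicle and 100% = wells without tunicamycin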
MPTP block = blocks calcium-induced mitochondrial swelling. isolated mouse mitochondria, Ca2+ swelling absorbance, 30 min. inhibition, % at 10 µM. actives 1.4% (n = 360,000). AID 602449;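 active = inhibition of 50% or more, scaled per plate between neutral and stimulator controls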;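 also: 0% = DMSO wells given calcium and 100% = 1 mM EGTA wells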
XBP1 UPR activ = activators of adaptive arm of unfolded protein response (XBP1); CHO-XBP1 luciferase reporter, IRE1-XBP1 UPR activation, luminescence; percent of tunicamycin response, DMSO as zero; activation, % at 20 µM; AID 463104; actives 0.33% (n = 330,000);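 active = versus positive control, 20 µM dose yields 30% or more activation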;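 also: 100% = tunicamycin at 10 µg/mL and 0% = DMSO only wells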
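Material: CHO cell line with stable XBP1 luciferase reporter; buffer or medium: F12 medium containing 10% fetal bovine serum; compound: single point, 20 µM final compound, 1% DMSO; incubation: 6 h treatment, 37 °C; measured by: glow luminescence from Steady-Glo reagent; evaluation: activation, % of tunicamycin; control set: tunicamycin high, DMSO low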
UPR CHOP act = apoptotic UPR (CHOP) activation; CHO-CHOP luciferase reporter, luminescence; percent of tunicamycin response over DMSO baseline; activation, % at 10 µM; actives 0.34% (n = 330,000);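 active = at 10 µM dose, activation of 40% or more, normalized to positive control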;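 also: 100% = tunicamycin at 10 µg/mL and 0% = DMSO alone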
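Test system: CHO-CHOP cells, stable luciferase reporter of PERK-eIF2a-CHOP signalling | Quantity: 500 CHO-CHOP cells per well | Buffer or medium: F12 plus 10% serum | Compound dosing: 10 µM single point, 0.5% DMSO | Schedule: 6 h compound treatment, 37 °C | Signal: Luciferase luminescence | Control set: Tunicamycin high control, DMSO low control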
MPTP counter = membrane potential counter-screen of mitochondrial pore inhibitors | isolated mitochondria, Rhodamine 123 fluorescence | shares compounds with MPTP block | actives 78% (n = 5,000) | inhibition, % at 10 µM | AID 624504; in the data active = inhibition above about 22%;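 also: 0% = DMSO vehicle and 100% = positive control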
MPTP swell DR = dose response confirmation of mitochondrial permeability transition pore inhibitors. AID 651561. IC50, µM. isolated mitochondria swelling, absorbance. shares compounds with MPTP block. actives 58% (n = 780); in the data active = IC50 below about 20 µM
MPTP counter DR = active in counter-screen for permeability transition pore inhibitors; shares compounds with MPTP block; isolated mitochondria counterscreen, fluorescence read-out; IC50, µM; actives 49% (n = 780); AID 651564; in the data active = IC50 below about 80 µM
An asterisk follows results filed as active; i = inactive; . = not tested or not shown. Rows were chosen to be rich in hits. Some 5.6% of all compounds tested hit in one or more screens of this group.

SMILES	NR3A LBD binder	aDG glyco up	CHOP inhibitor	MPTP block	XBP1 UPR activ	UPR CHOP act	MPTP counter	others
COC(=O)c1ccc(-c2ncc[nH]2)cc1	2.0	0.2	-7.4	-2.6	-0.5	1.0	.
CCn1cc2nc(SCC(=O)Nc3ccc(OC)cc3OC)n(Cc3ccc(OC)cc3)c(=O)c2n1	-2.2	-0.2	.	-0.3	4.3	-0.9	.
Cc1ncoc1C(=O)NC1CCCc2c1cnn2-c1ccc(C(C)(C)C)cc1 (stereo unspecified)	2.5	4.1	.	79.4*	-3.3	2.8	93.6*
CCn1c(=S)sc2c(=O)n(CC(=O)Nc3ccccc3)c(C)nc21	-2.6	-0.2	.	-0.8	-1.2	-0.3	.
CC(C)n1c(=O)c2ccccc2n1Cc1cn(Cc2ccccc2)nn1	.	0.1	.	-0.4	.	.	.
CC(C)CCNC(=S)Nc1ccc([N+](=O)[O-])cc1	3.5	0.1	37.9	97.5*	0.7	0.3	85.4*
Cn1ncc(Cl)c1C(=O)NC(=S)Nc1sc2c(c1C#N)CCCCC2	13.2*	-0.1	64.9	90.0*	-0.4	2.3	19.0	MPTP swell DR=i;MPTP counter DR=<2.5*
COc1ccc(-c2[nH]c(-c3ccc4c(c3)OCO4)nc2-c2ccccc2)cc1	-1.4	1.6	58.4	95.1*	8.0	4.3	70.3*
CCOC(=O)c1nc2sc3c(c2c(=O)[nH]1)CCC(C)C3 (stereo unspecified)	0.8	-0.1	54.3	1.4	1.6	0.0	.
O=C(CSc1nc(-c2ccco2)cc(C(F)(F)F)n1)NCCCN1CCOCC1	-1.6	-0.1	4.2	-0.5	-3.5	2.4	.
CCOC(=O)C(CC(=O)c1ccccc1)CC(=O)c1ccccc1	0.0	0.1	.	1.6	1.3	11.0	.
CCOC(=O)c1cnn(-c2sc(C(=O)OCC)c(C)c2C(=O)OCC)c1N	-3.4	-0.3	.	88.0*	2.1	1.3	73.6*
Cc1ccc(C(=O)N2CC=C(c3ccccc3)CC2)s1	-4.5	-0.2	.	-1.4	-0.4	3.7	.
CC(=O)Nc1ccc(-c2csc(Nc3ccc(S(N)(=O)=O)cc3)n2)cc1	-3.7	-0.3	15.3	-1.1	-1.1	0.5	.
Cc1ccc(C(=O)Nc2nc3ccc(S(C)(=O)=O)cc3s2)o1	0.5	-0.2	-16.9	-1.3	0.9	5.2	.
c1ccc(CN2CCN(c3nc(-c4ccccc4)nc4ccccc34)CC2)cc1	7.3	0.0	33.1	3.3	2.3	0.9	.
CC1(C(=O)NS(=O)(=O)c2ccc(F)cc2F)CCN1C(=O)c1cccc(F)c1 (stereo unspecified)	.	-0.2	.	0.0	.	.	.
CCOC(=O)C1=C(C)N=C2SC(C(=O)OC)=CC(=O)N2C1c1cc(OC)c(OC)c(OC)c1 (stereo unspecified)	1.9	-0.1	1.6	-6.4	0.8	1.2	.
Oc1ccc(C=Nc2ccc(N3CCOCC3)cc2)c(O)c1	-22.8	-0.4	28.3	-0.4	-1.5	-0.9	.
CSc1ccc2c(c1)N(CCC1CCCCN1C)c1ccccc1S2 (stereo unspecified)	-0.5	0.3	-2.6	85.4*	0.2	2.3	-22.1	MPTP swell DR=4.79*;MPTP counter DR=56*
CCN(CC)S(=O)(=O)c1cc(C(=O)OCC(=O)c2ccc3c(c2)NC(=O)CO3)ccc1Cl	0.5	0.0	55.3	85.1*	1.8	-3.3	59.2*
O=C(Cc1ccc([N+](=O)[O-])cc1)Nc1ccc(Cl)cc1	-3.0	0.1	22.1	68.5*	-4.5	0.6	75.6*
C/C(=N\NC(=O)Cn1c(C)nc2ccccc21)c1cccs1	-6.5	1.4	16.1	4.0	-1.9	0.4	.
Cn1nc(CC(=O)Nc2cccc3ncccc23)c2ccccc2c1=O	0.7	0.6	52.4	85.7*	0.6	1.2	24.9*
CC(Nc1ncnc2ccccc12)c1ccccc1 (stereo unspecified)	0.3	1.8	.	95.9*	-3.8	5.8	83.0*
SMILES	NR3A LBD binder	aDG glyco up	CHOP inhibitor	MPTP block	XBP1 UPR activ	UPR CHOP act	MPTP counter	others
Cc1cccc(C(=O)N[C@H](C(=O)OCC(=O)NC(=O)c2cccn2C)C(C)C)c1	-0.3	-0.3	-14.6	2.9	-1.2	-0.4	.
O=c1onc2n1-c1cc(Br)ccc1OC2	.	.	-13.6	.	.	.	.
CCN(CC)CCOC(=O)c1ccc(NC(=O)CCCN2C(=O)S/C(=C/c3ccc(OC)cc3)C2=S)cc1	-0.9	0.2	.	60.7*	-9.8	-5.0	-1.9
COC(=O)c1sc(S(=O)(=O)NCCC(=O)O)c(C(=O)OC)c1C	-2.0	0.0	35.4	-1.1	-1.8	2.0	.
Oc1ccccc1-c1cc(-c2cccc(F)c2)n[nH]1	8.2	0.1	69.5	58.2*	8.3	9.0	70.6*
Fc1ccccc1CNC(=S)Nc1cccc(C(F)(F)F)c1	14.0*	1.5	50.6	73.8*	-0.1	0.3	97.3*
CC(=O)c1c(C)[nH]c(C(=O)CSc2ccc(F)cc2)c1C	1.2	1.1	46.4	90.4*	0.1	7.8	83.5*
S=C(NCc1ccccc1)Nc1cccc(Cl)c1	-7.7	0.1	23.2	97.0*	0.8	-0.2	100.9*
COc1ccc2nc3cc(Cl)ccc3c(Nc3cc(C(C)C)c(O)cc3C)c2c1	-6.7	-0.6	10.4	84.4*	4.4	3.6	109.4*
CCCCn1c(N)c(S(=O)(=O)c2ccc(C)cc2)c2nc3ccccc3nc21	5.8	0.1	53.9	46.6	-0.1	-1.9	.
COc1ccccc1-[n+]1c(C)cc(/C=C2\Sc3ccccc3N2C)cc1C	1.6	0.9	81.8*	104.4*	2.5	13.4	102.0*
COc1cc(NC(=O)CCC(=O)N2CCN(S(=O)(=O)c3ccc(C)cc3)CC2)cc(OC)c1	-0.8	-0.1	.	1.6	.	.	.
O=C(CN1CCCC1)Nc1ccc(F)c(Cl)c1	-0.8	0.1	.	0.5	-2.3	-0.2	.
CCOCCCNC(=O)c1ccc2c(=O)n(Cc3ccc4c(c3)OCO4)c(=S)[nH]c2c1	0.5	0.0	45.2	1.6	2.7	1.0	.
CC1CCCN(CCOCCOc2ccc(Cl)cc2Br)C1 (stereo unspecified)	-14.4	0.9	-17.7	59.4*	-1.6	-1.0	1.0	MPTP swell DR=i;MPTP counter DR=>80
